According to ChEMBL document CHEMBL3804777, “Identification and Preclinical Pharmacology of BMS-986104: A Differentiated S1P1 Receptor Modulator in Clinical Trials” (ACS Med Chem Lett, 2016):
Calls of active or inactive are those of the source. The calls are words filed in the database; no cut-off is given here.

Assays:
Mus musculus [1] = assay: Reduction in body weight loss in SCID mouse with CD45RBhiCD4+ T-cell transfer-induced colitis model of inflammatory bowel disease at 1 or 5 mg/kg, po dosed every other day for 5 weeks; assay type: functional, organism-based
How it was run: (§1)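 CD45RBhiCD4+ T-cell transfer colitis in mice; oral alternate-day dosing for 5 weeks, compared with vehicle. Read-outs: body weight, colon length, histological colon inflammation and tissue damage, and colon gene expression by RT-PCR (IFN-γ, IL-2, CD4, B220, CD11b, Fcgr4, Ifit1, OASL2).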

Mus musculus [2] = assay: Reduction in B220 gene expression in SCID mouse with CD45RBhiCD4+ T-cell transfer-induced colitis model of inflammatory bowel disease at 1 mg/kg, po dosed daily for 5 weeks by RT-PCR method; assay type: functional; design: scale not given: the % may be the effect or the level left; settings: in the assay text read “dosed on alternate days” for “dosed daily”
[3] = Volume of distribution at steady state in mouse at 0.5 mg/kg, iv; assay type: ADME, organism-based; settings: in vivo, read-out: Vdss
Blood [4] = assay: Drug metabolism in BALB/c mouse blood assessed as formation of phosphate ester metabolite at 10 mg/kg administered through oral gavage after 4 hrs by LC/MS/MS analysis; assay type: ADME, organism-based; settings: in vivo
How it was run: (§2)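 Mouse PK study: alcohol prodrug given orally at 10 mg/kg, and formation of the phosphate metabolite in blood measured.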

Mus musculus [5] = assay: Reduction in CD4 gene expression in SCID mouse with CD45RBhiCD4+ T-cell transfer-induced colitis model of inflammatory bowel disease at 1 mg/kg, po dosed daily for 5 weeks by RT-PCR method; assay type: functional; design: scale not given: the % may be the effect or the level left; settings: in the assay text read “dosed on alternate days” for “dosed daily”
Mus musculus [6] = assay: Reduction in colon tissue damage in SCID mouse with CD45RBhiCD4+ T-cell transfer-induced colitis model of inflammatory bowel disease at 1 or 5 mg/kg, po dosed every other day for 5 weeks by H and E staining method; assay type: functional, organism-based; how it was run: as §1
Mus musculus [7] = assay: Pulmonary toxicity in BALB/c mouse assessed as BAL protein levels at 10 mg/kg, po after 24 by hematology analysis (reference value: 8.2 to 8.3 mg/dL); assay type: organism-based; settings: in vivo
[8] = Plasma clearance in mouse at 0.5 mg/kg, iv; assay type: ADME, organism-based
Mus musculus [9] = assay: Reduction in lymphocyte level in BALB/c mouse assessed as blood lymphocyte level at 10 mg/kg, po after 24 hrs by hematology analysis (reference value: 5.13 to 8.02 10^3/mm3); assay type: functional
Blood [10] = assay: Drug metabolism in BALB/c mouse blood assessed as formation of phosphate metabolite at 1 mg/kg administered through oral gavage after 24 hrs by LC/MS/MS analysis; assay type: ADME, organism-based; settings: in vivo
How it was run: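 Single oral 1 mg/kg dose in mice; phosphate level in blood determined at 24 h postdose.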

Mus musculus [11] = assay: Reduction of blood lymphocyte level in BALB/c mouse at 1 mg/kg administered through oral gavage after 24 hrs by hematology analysis; assay type: functional; design: scale not given: the % may be the effect or the level left
How it was run: (§3)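 Mice given a single oral 1 mg/kg dose; circulating lymphocytes counted 24 h later as the pharmacodynamic marker.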

Mus musculus [12] = assay: Reduction in colon inflammation in SCID mouse with CD45RBhiCD4+ T-cell transfer-induced colitis model of inflammatory bowel disease at 1 or 5 mg/kg, po dosed every other day for 5 weeks by H and E staining method; assay type: functional, organism-based; how it was run: as §1
Mus musculus [13] = assay: Reduction in IL2 gene expression in SCID mouse with CD45RBhiCD4+ T-cell transfer-induced colitis model of inflammatory bowel disease at 1 mg/kg, po dosed daily for 5 weeks by RT-PCR method; assay type: functional; design: scale not given: the % may be the effect or the level left; settings: in the assay text read “dosed on alternate days” for “dosed daily”
Mus musculus [14] = assay: Reduction in CD11b gene expression in SCID mouse with CD45RBhiCD4+ T-cell transfer-induced colitis model of inflammatory bowel disease at 1 mg/kg, po dosed daily for 5 weeks by RT-PCR method; assay type: functional; design: scale not given: the % may be the effect or the level left; settings: in the assay text read “dosed on alternate days” for “dosed daily”
Mus musculus [15] = assay: Reduction in Ifit1 gene expression in SCID mouse with CD45RBhiCD4+ T-cell transfer-induced colitis model of inflammatory bowel disease at 1 mg/kg, po dosed daily for 5 weeks by RT-PCR method; assay type: functional; design: scale not given: the % may be the effect or the level left
How it was run: (§4)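 CD45RBhiCD4+ T-cell transfer colitis in mice; oral dosing at 1 mg/kg/day for 5 weeks, compared with vehicle. Read-outs: body weight, colon length, and colon gene expression by RT-PCR (IFN-γ, IL-2, CD4, B220, CD11b, Fcgr4, Ifit1, OASL2).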

Mus musculus [16] = assay: Reduction in OASL2 gene expression in SCID mouse with CD45RBhiCD4+ T-cell transfer-induced colitis model of inflammatory bowel disease at 1 mg/kg, po dosed daily for 5 weeks by RT-PCR method; assay type: functional; design: scale not given: the % may be the effect or the level left; how it was run: as §4
Mus musculus [17] = assay: Reduction in blood lymphocyte level in BALB/c mouse at 1 mg/kg, po after 24 hrs by hematology analysis; assay type: functional, organism-based; how it was run: as §3
Mus musculus [18] = assay: Reduction in IFNgamma gene expression in SCID mouse with CD45RBhiCD4+ T-cell transfer-induced colitis model of inflammatory bowel disease at 1 mg/kg, po dosed daily for 5 weeks by RT-PCR method; assay type: functional; design: scale not given: the % may be the effect or the level left; settings: in the assay text read “dosed on alternate days” for “dosed daily”
Mus musculus [19] = assay: Pulmonary toxicity in BALB/c mouse assessed as BAL protein levels at 30 mg/kg, po after 24 by hematology analysis (reference value: 8.2 to 8.3 mg/dL); assay type: organism-based; settings: in vivo
Mus musculus [20] = assay: Reduction in lymphocyte level in BALB/c mouse assessed as blood lymphocyte level at 30 mg/kg, po after 24 hrs by hematology analysis (reference value: 5.13 to 8.02 10^3/mm3); assay type: functional
Mus musculus [21] = assay: Reduction in Fcgr4 gene expression in SCID mouse with CD45RBhiCD4+ T-cell transfer-induced colitis model of inflammatory bowel disease at 1 mg/kg, po dosed daily for 5 weeks by RT-PCR method; assay type: functional; design: scale not given: the % may be the effect or the level left; how it was run: as §4
Mus musculus [22] = assay: Reduction in lymphocyte level in BALB/c mouse assessed as blood lymphocyte level at 0.5 mg/kg, po after 24 hrs by hematology analysis (reference value: 5.13 to 8.02 10^3/mm3); assay type: functional
Mus musculus [23] = assay: Induction of colon length shortening in SCID mouse with CD45RBhiCD4+ T-cell transfer-induced colitis model of inflammatory bowel disease at 1 or 5 mg/kg, po dosed every other day for 5 weeks; assay type: functional, organism-based; how it was run: as §1
Blood [24] = assay: Drug metabolism in BALB/c mouse blood assessed as formation of phosphate ester metabolite at 10 mg/kg administered through oral gavage after 24 hrs by LC/MS/MS analysis; assay type: ADME, organism-based; settings: in vivo; how it was run: as §2
[25] = Oral bioavailability in mouse at 1 mg/kg; assay type: ADME, organism-based; settings: in vivo
[26] = Drug metabolism in BALB/c mouse whole blood assessed as whole blood phosphate area ratio at 10 uM after 4 hrs by LC/MS/MS analysis; assay type: ADME, tissue-based
How it was run: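 Mouse whole blood incubated with the amino-alcohol prodrug; phosphorylated product measured by LC/MS/MS after 4 h to give the relative extent of phosphate ester formation.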

Mus musculus [27] = assay: Pulmonary toxicity in BALB/c mouse assessed as BAL protein levels at 0.5 mg/kg, po after 24 by hematology analysis (reference value: 8.2 to 8.3 mg/dL); assay type: organism-based; settings: in vivo

With `CCCCCC[C@@H]1CCc2cc([C@H]3CC[C@](N)(CO)C3)ccc2C1` [BMS-986104] the inhibition (Mus musculus [1]) was “Dose-dependent effect”, the Activity (Mus musculus [2]) was 47% and the Vd [3] was 60 L/kg. For the same compound, the Drug metabolism (Blood [4]) was 41 nM, the Activity (Mus musculus [5]) was 51% and the Activity (Mus musculus [6]) was “Dose-dependent effect”. It also gave an Activity (Mus musculus [7]) of 8.25 mg/dL, a clearance [8] of 20 mL/min/kg and an Activity (Mus musculus [9]) of 0.51 ×10³ /mm3. The Drug metabolism (Blood [10]) was 27 nM, the Activity (Mus musculus [11]) was 88% and the Activity (Mus musculus [12]) was “Dose-dependent effect”. The Activity (Mus musculus [13]) was 63%, the Activity (Mus musculus [14]) was 41% and the Activity (Mus musculus [15]) was 42%. For the same compound, the Activity (Mus musculus [16]) was 41%, the Activity (Mus musculus [17]) was “Active” and the Activity (Mus musculus [18]) was 45%. It also gave an Activity (Mus musculus [19]) of 10 mg/dL, an Activity (Mus musculus [20]) of 0.52 ×10³ /mm3 and an Activity (Mus musculus [21]) of 50%. For the same compound, the Activity (Mus musculus [22]) was 1.65 ×10³ /mm3, the Activity (Mus musculus [23]) was “Dose-dependent effect” and the Drug metabolism (Blood [24]) was 202 nM. It also gave a bioavailability [25] of 65%, a Ratio [26] of 0.6 and an Activity (Mus musculus [27]) of 7.67 mg/dL.
